Reference: ChEMBL document CHEMBL1137015, “Improved, selective, human intestinal carboxylesterase inhibitors designed to modulate 7-ethyl-10-[4-(1-piperidino)-1-piperidino]carbonyloxycamptothecin (Irinotecan; CPT-11) toxicity” (J Med Chem, 2009)
Active and inactive are the calls of the source.

Experiments:
[1] = target: Acetylcholinesterase (Homo sapiens) (UniProt P22303); assay: Inhibition of human AchE using acetylthiocholine as substrate by spectrophotometric multiwell plate assay
[2] = Inhibition of human intestinal CE-mediated O-nitrophenyl acetate hydrolysis by spectrophotometry
In short: (§1)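 Enzyme activity read spectrophotometrically as release of o-nitrophenol from o-nitrophenyl acetate across increasing inhibitor concentrations. Inhibitors were freshly dissolved in DMSO, typically as 10mM stocks. Fractional inhibition was plotted against inhibitor concentration and fitted to a partial-inhibition equation including Ks, α and β. Inhibition mode was chosen by Akaike's information criteria, and Ki was taken from the best-fit model.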

[3] = target: Cholinesterase (Homo sapiens) (UniProt P06276); assay: Inhibition of human BchE using butyrylthiocholine as substrate by spectrophotometric multiwell plate assay
[4] = Inhibition of human intestinal CE-mediated irinotecan hydrolysis
In short: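 Human intestinal CE (25 U per reaction; 1 U converts 1 nmole o-nitrophenyl acetate/min) with 20µM CPT-11 in 50mM Hepes pH7.4, inhibitor 1nM to 100µM. Incubated 37°C for 5 min, stopped with cold acidified methanol, centrifuged. SN-38 measured by reverse phase HPLC. Fractional inhibition fitted to partial inhibition equation, model chosen by Akaike's criteria, Ki from best fit.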

Liver carboxylesterase 1 = target: T1, Liver carboxylesterase 1 (Homo sapiens, UniProt P23141); assay: Inhibition of human liver CE1-mediated O-nitrophenyl acetate hydrolysis by spectrophotometry; in short: as §1
T1 sequence (P23141 whole entry): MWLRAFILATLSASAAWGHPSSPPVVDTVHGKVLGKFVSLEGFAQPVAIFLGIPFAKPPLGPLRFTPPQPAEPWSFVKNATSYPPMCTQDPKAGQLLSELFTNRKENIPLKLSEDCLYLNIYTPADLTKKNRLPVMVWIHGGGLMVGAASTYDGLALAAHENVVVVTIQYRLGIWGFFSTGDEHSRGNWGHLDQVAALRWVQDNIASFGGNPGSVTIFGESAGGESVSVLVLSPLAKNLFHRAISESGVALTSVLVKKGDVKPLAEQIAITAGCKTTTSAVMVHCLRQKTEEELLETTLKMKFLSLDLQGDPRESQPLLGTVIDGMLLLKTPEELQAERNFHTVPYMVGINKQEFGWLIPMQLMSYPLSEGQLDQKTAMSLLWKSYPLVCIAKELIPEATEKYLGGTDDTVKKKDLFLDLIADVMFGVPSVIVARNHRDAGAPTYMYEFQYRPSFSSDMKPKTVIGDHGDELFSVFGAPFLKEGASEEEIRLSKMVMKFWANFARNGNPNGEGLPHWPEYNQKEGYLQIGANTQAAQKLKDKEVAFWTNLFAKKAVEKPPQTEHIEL

Sequence of Cholinesterase (Homo sapiens) (P06276 whole entry): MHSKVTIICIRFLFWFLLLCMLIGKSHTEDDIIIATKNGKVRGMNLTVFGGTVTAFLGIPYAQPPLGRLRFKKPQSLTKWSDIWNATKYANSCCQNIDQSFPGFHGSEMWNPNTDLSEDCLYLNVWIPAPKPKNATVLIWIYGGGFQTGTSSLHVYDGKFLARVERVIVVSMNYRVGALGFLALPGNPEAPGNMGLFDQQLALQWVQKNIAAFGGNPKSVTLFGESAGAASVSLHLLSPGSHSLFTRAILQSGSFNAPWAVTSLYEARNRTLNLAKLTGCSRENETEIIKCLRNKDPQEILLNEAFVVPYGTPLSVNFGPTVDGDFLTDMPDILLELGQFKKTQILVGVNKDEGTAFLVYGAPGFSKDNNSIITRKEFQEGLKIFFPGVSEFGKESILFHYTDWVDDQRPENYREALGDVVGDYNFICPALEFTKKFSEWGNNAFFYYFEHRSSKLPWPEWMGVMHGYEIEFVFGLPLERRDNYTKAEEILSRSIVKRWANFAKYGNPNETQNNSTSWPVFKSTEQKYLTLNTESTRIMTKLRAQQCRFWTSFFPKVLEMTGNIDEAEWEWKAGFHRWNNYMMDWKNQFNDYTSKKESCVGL
Sequence of Acetylcholinesterase (Homo sapiens) (P22303 whole entry): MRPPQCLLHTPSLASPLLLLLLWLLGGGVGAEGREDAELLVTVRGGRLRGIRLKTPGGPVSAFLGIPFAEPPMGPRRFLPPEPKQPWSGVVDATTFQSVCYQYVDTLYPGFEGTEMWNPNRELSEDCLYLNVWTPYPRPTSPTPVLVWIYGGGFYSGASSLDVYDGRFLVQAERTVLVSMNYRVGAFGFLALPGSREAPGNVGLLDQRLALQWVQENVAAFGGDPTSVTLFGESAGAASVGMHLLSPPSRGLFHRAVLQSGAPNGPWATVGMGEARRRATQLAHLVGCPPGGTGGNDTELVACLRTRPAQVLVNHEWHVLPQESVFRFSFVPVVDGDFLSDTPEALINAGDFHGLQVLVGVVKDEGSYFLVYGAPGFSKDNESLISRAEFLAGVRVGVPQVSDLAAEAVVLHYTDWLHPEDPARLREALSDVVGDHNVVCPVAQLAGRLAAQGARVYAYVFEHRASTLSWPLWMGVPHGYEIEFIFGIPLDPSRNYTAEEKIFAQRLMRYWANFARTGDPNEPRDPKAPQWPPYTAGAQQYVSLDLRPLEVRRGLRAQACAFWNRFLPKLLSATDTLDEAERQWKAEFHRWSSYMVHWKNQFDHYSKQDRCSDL

| Compound | Activity [1] | Ki [2] [nM] | Activity [3] | Ki [4] [nM] | Ki (Liver carboxylesterase 1) [µM] |
| --- | --- | --- | --- | --- | --- |
| CS(=O)(=O)Nc1ccc(SSc2ccc(NS(C)(=O)=O)cc2)cc1 | inactive | 767 | inactive | > 100000 | – |
| CCOc1ccc(NS(=O)(=O)c2ccc(Cl)cc2)cc1 | inactive | 1310 | inactive | 3220 | – |
| O=S(=O)(Nc1ccc2c(c1)Cc1cc(NS(=O)(=O)c3ccc(Cl)cc3)ccc1-2)c1ccc(Cl)cc1 | inactive | 23.5 | inactive | 37.7 | > 100 |
| Cc1c(C)c(NS(=O)(=O)c2ccc(Cl)cc2)c(C)c(C)c1NS(=O)(=O)c1ccc(Cl)cc1 | inactive | 2010 | inactive | – | > 100 |
| Cc1ccc(S(=O)(=O)Nc2ccc(NS(=O)(=O)c3ccc(F)cc3F)cc2)cc1 | inactive | 385 | inactive | – | > 100 |
| COc1ccc(S(=O)(=O)Nc2ccc(NS(=O)(=O)c3ccc(F)cc3)cc2)cc1 | inactive | 568 | inactive | – | > 100 |
| O=S(=O)(Nc1ccc(NS(=O)(=O)c2cccc(Br)c2)cc1)c1cccc(Br)c1 | inactive | 67 | inactive | 121 | > 100 |
| Cc1ccc(S(=O)(=O)Nc2ccc(NS(=O)(=O)c3cc(F)ccc3F)cc2)cc1 | inactive | 467 | inactive | – | > 100 |
| O=S(=O)(Nc1ccc(NS(=O)(=O)c2cc(F)cc(F)c2)cc1)c1cc(F)cc(F)c1 | inactive | 246 | inactive | – | > 100 |
| Cc1cc(NS(=O)(=O)c2ccccc2)ccc1NS(=O)(=O)c1ccccc1 | inactive | 365 | inactive | 238 | – |
| O=S(=O)(Nc1ccc(NS(=O)(=O)c2cc(Cl)c(Cl)cc2Cl)cc1)c1cc(Cl)c(Cl)cc1Cl | inactive | > 100000 | inactive | – | > 100 |
| O=S(=O)(Nc1ccc(NS(=O)(=O)c2ccc(F)c(F)c2)cc1)c1ccc(F)c(F)c1 | inactive | 160 | inactive | – | > 100 |
| O=S(=O)(Nc1c(F)c(F)c(NS(=O)(=O)c2ccc(Cl)cc2)c(F)c1F)c1ccc(Cl)cc1 | inactive | 41.5 | inactive | 110 | – |
| Cc1ccc(S(=O)(=O)Nc2ccc(NS(=O)(=O)c3ccc(F)c(F)c3)cc2)cc1 | inactive | 194 | inactive | – | > 100 |
| O=S(=O)(Nc1ccc2c(c1)Cc1cc(NS(=O)(=O)c3ccccc3)ccc1-2)c1ccccc1 | inactive | 90.8 | inactive | 84.7 | > 100 |
| O=S(=O)(Nc1ccc2c(c1)Cc1cc(NS(=O)(=O)c3cccc(Cl)c3)ccc1-2)c1cccc(Cl)c1 | inactive | 13.9 | inactive | 52.8 | > 100 |
| O=S(=O)(Nc1ccc(NS(=O)(=O)c2ccc3ccccc3c2)cc1)c1ccc2ccccc2c1 | inactive | 1580 | inactive | – | > 100 |
| O=S(=O)(Nc1ccc(NS(=O)(=O)c2c(F)cccc2F)cc1)c1c(F)cccc1F | inactive | 5260 | inactive | > 100000 | > 100 |
| CNC(=O)c1ccc(S(=O)(=O)Nc2ccc(NS(=O)(=O)c3ccc(F)cc3)cc2)cc1 | inactive | > 100000 | inactive | – | > 100 |
| O=S(=O)(Nc1c(F)c(F)c(NS(=O)(=O)c2ccc(F)cc2)c(F)c1F)c1ccc(F)cc1 | inactive | 314 | inactive | – | > 100 |
| Cc1c(C)c(NS(=O)(=O)c2ccc(Cl)c(Cl)c2)c(C)c(C)c1NS(=O)(=O)c1ccc(Cl)c(Cl)c1 | inactive | 344 | inactive | – | > 100 |
| O=S(=O)(Nc1ccc(NS(=O)(=O)c2cccc(Cl)c2Cl)cc1)c1cccc(Cl)c1Cl | inactive | 268 | inactive | – | > 100 |

| Compound | Activity [1] | Ki [2] [nM] | Activity [3] | Ki [4] [nM] | Ki (Liver carboxylesterase 1) [µM] |
| --- | --- | --- | --- | --- | --- |
| O=S(=O)(Nc1ccc(NS(=O)(=O)c2ccccc2F)cc1)c1ccccc1F | inactive | 1450 | inactive | – | > 100 |
| O=S(=O)(Nc1ccc(NS(=O)(=O)c2ccc(Cl)c(Cl)c2)cc1)c1ccc(Cl)c(Cl)c1 | inactive | 91.5 | inactive | – | > 100 |
| O=S(=O)(Nc1ccc(NS(=O)(=O)c2ccc(F)c(F)c2)cc1)c1ccccc1 | inactive | 488 | inactive | – | > 100 |
| O=S(=O)(Nc1cc(Br)c(NS(=O)(=O)c2ccc(Cl)cc2)cc1Br)c1ccc(Cl)cc1 | inactive | > 100000 | inactive | – | > 100 |
| O=S(=O)(Nc1ccc(Oc2ccccc2)cc1)c1ccc(Br)cc1 | inactive | 165 | inactive | > 100000 | – |
| O=S(=O)(Nc1ccc(NS(=O)(=O)c2ccc(Cl)cc2)cc1)c1ccc(Cl)cc1 | inactive | – | inactive | 141 | – |
| O=S(=O)(Nc1cc(Br)c(NS(=O)(=O)c2ccccc2)cc1Br)c1ccccc1 | inactive | > 100000 | inactive | – | > 100 |
| Cc1c(C)c(NS(=O)(=O)c2cccc(Br)c2)c(C)c(C)c1NS(=O)(=O)c1cccc(Br)c1 | inactive | 1570 | inactive | – | > 100 |
| O=S(=O)(Nc1ccc(NS(=O)(=O)c2ccc(Cl)cc2)c2ccccc12)c1ccc(Cl)cc1 | inactive | 194 | inactive | > 100000 | – |
| O=C(O)c1ccc(S(=O)(=O)Nc2ccc(NS(=O)(=O)c3ccc(F)cc3)cc2)cc1 | inactive | > 100000 | inactive | – | > 100 |
| O=S(=O)(Nc1ccc(NS(=O)(=O)c2cc(Cl)cc(Cl)c2)cc1)c1cc(Cl)cc(Cl)c1 | inactive | 385 | inactive | – | > 100 |
| Cc1ccc(C)c(S(=O)(=O)Nc2ccc(NS(=O)(=O)c3ccc(F)cc3)cc2)c1 | inactive | 240 | inactive | – | > 100 |
| Cc1ccc(S(=O)(=O)Nc2ccc(NS(=O)(=O)c3ccc(Cl)cc3)cc2)cc1 | inactive | 161 | inactive | – | > 100 |
| O=S(=O)(Nc1ccc(NS(=O)(=O)c2cc(Cl)ccc2Cl)cc1)c1cc(Cl)ccc1Cl | inactive | 119 | inactive | – | > 100 |
| O=S(=O)(Nc1cc(Cl)c(NS(=O)(=O)c2ccc(Cl)cc2)cc1Cl)c1ccc(Cl)cc1 | inactive | 455 | inactive | – | > 100 |
| O=S(=O)(Nc1ccc(NS(=O)(=O)c2ccccc2)c(Cl)c1)c1ccccc1 | inactive | 696 | inactive | – | > 100 |
| Cc1ccc(S(=O)(=O)Nc2ccc(NS(=O)(=O)c3ccc(F)cc3)cc2)cc1 | inactive | 281 | inactive | – | > 100 |
| O=S(=O)(Nc1ccc(NS(=O)(=O)c2ccc(Cl)cc2)cc1)c1ccc(F)cc1 | inactive | 200 | inactive | – | > 100 |
| O=S(=O)(Nc1c(Cl)c(Cl)c(NS(=O)(=O)c2ccccc2)c(Cl)c1Cl)c1ccccc1 | inactive | 451 | inactive | > 100000 | – |
| Cc1c(C)c(NS(=O)(=O)c2cccc(Cl)c2)c(C)c(C)c1NS(=O)(=O)c1cccc(Cl)c1 | inactive | 2060 | inactive | – | > 100 |
| Cc1ccc(C(=O)O)cc1S(=O)(=O)Nc1ccc(NS(=O)(=O)c2ccc(F)cc2)cc1 | inactive | 693 | inactive | – | > 100 |
